Assay results published in ChEMBL document CHEMBL1142894, “Preparation of 5-aryl-3-alkylthio-l,2,4-triazoles and corresponding sulfones with antiinflammatory-analgesic activity” (Bioorg Med Chem, 2007).
Activity calls are given as the source filed them. The rule behind the calls is not given here.

Legend:
[1] = system: Mus musculus; assay: Antiinflammatory activity against carrageenan-induced paw edema in Swiss albino mouse assessed as swelling thickness at 100 mg/kg, po after 90 mins; format: functional
Method in brief: (§1)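 Oral dosing in 0.5% CMC; vehicle to controls. Then carrageenan (0.5 mg/25 ll, freshly suspended in 154 mM saline) injected into the right hind paw subplantar tissue; saline into the left paw. Right-left footpad thickness difference measured by dial gauge calliper every 90 min over 6 h. Inhibition % is relative to vehicle control. n = 6; mean ± SEM.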

[2] = system: Mus musculus; assay: Antiinflammatory activity against carrageenan-induced paw edema in Swiss albino mouse assessed as swelling thickness at 100 mg/kg, po after 180 mins; format: functional; method in brief: as §1
[3] = system: Mus musculus; assay: Antiinflammatory activity against carrageenan-induced paw edema in Swiss albino mouse assessed as swelling thickness at 100 mg/kg, po after 270 mins; format: functional; method in brief: as §1
[4] = system: Mus musculus; assay: Antiinflammatory activity against carrageenan-induced paw edema in Swiss albino mouse assessed as swelling thickness at 100 mg/kg, po after 360 mins; format: functional; method in brief: as §1
[5] = system: Mus musculus; assay: Inhibition of carrageenan-induced paw edema in Swiss albino mouse at 100 mg/kg, po after 90 mins relative to control; format: functional; conditions: 1.5 h; method in brief: as §1
[6] = system: Mus musculus; assay: Inhibition of carrageenan-induced paw edema in Swiss albino mouse at 100 mg/kg, po after 180 mins relative to control; format: functional; conditions: 3 h; method in brief: as §1
[7] = system: Mus musculus; assay: Inhibition of carrageenan-induced paw edema in Swiss albino mouse at 100 mg/kg, po after 270 mins relative to control; format: functional; conditions: 4.5 h; method in brief: as §1
[8] = system: Mus musculus; assay: Inhibition of carrageenan-induced paw edema in Swiss albino mouse at 100 mg/kg, po after 360 mins relative to control; format: functional; conditions: 6 h; method in brief: as §1
[9] = system: Mus musculus; assay: Antiinflammatory activity in Swiss albino mouse assessed as inhibition of carrageenan-induced paw edema at 50 mg/kg, po; format: functional
[10] = system: Mus musculus; assay: Analgesic activity against p-benzoquinone-induced abdominal constriction in Swiss albino mouse assessed as number of writhings at 25 mg/kg, po; format: functional, Abdomen
Method in brief: (§2)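 Test samples given orally in 0.5% CMC; vehicle to controls. 60 min later, 2.5% (v/v) p-benzoquinone in distilled water, 0.1 ml/10 g, given i.p. Mice housed singly; writhes counted for 15 min starting 5 min after injection. Activity is % change from vehicle controls. n = 6; mean ± SEM.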

[11] = system: Mus musculus; assay: Analgesic activity against p-benzoquinone-induced abdominal constriction in Swiss albino mouse assessed as number of writhings at 50 mg/kg, po; format: functional, Abdomen; method in brief: as §2
[12] = system: Mus musculus; assay: Analgesic activity against p-benzoquinone-induced abdominal constriction in Swiss albino mouse assessed as number of writhings at 100 mg/kg, po; format: functional, Abdomen; method in brief: as §2
[13] = system: Mus musculus; assay: Analgesic activity against p-benzoquinone-induced abdominal constriction in Swiss albino mouse assessed as number of writhings at 200 mg/kg, po; format: functional, Abdomen; method in brief: as §2
[14] = system: Mus musculus; assay: Inhibition of p-benzoquinone-induced writhing in Swiss albino mouse at 25 mg/kg, po relative to control; format: functional
Method in brief: (§3)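 Mice, n = 6 per group, dosed orally with a suspension in 0.5% sodium CMC. 60 min later, 0.1 ml/10 g of 2.5% […] p-benzoquinone in distilled water given ip. Abdominal writhes counted per animal for 15 min, starting 5 min after injection. Expressed as % change in mean writhing count versus vehicle controls.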

[15] = system: Mus musculus; assay: Inhibition of p-benzoquinone-induced writhing in Swiss albino mouse at 50 mg/kg, po relative to control; format: functional; method in brief: as §3
[16] = system: Mus musculus; assay: Inhibition of p-benzoquinone-induced writhing in Swiss albino mouse at 100 mg/kg, po relative to control; format: functional; method in brief: as §3
[17] = system: Mus musculus; assay: Inhibition of p-benzoquinone-induced writhing in Swiss albino mouse at 200 mg/kg, po relative to control; format: functional; method in brief: as §3
[18] = system: Mus musculus; assay: Gastric-ulcerogenic effect in Swiss albino mouse assessed as lesions at 25 mg/kg, po; format: functional, organism-based; set-up: dose 25 mg/kg
Method in brief: (§4)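 Mice killed under deep ether anesthesia 3 h after the writhing test; the oral dose in 0.5% CMC was the one used in that test. Stomachs removed, opened along the great curvature and examined under a dissecting microscope for lesions or bleeding. Reported as ratio of ulceration; n = 6.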

[19] = system: Mus musculus; assay: Gastric-ulcerogenic effect in Swiss albino mouse assessed as lesions at 50 mg/kg, po; format: functional, organism-based; set-up: dose 50 mg/kg; method in brief: as §4
[20] = system: Mus musculus; assay: Gastric-ulcerogenic effect in Swiss albino mouse assessed as lesions at 100 mg/kg, po; format: functional, organism-based; set-up: dose 100 mg/kg; method in brief: as §4
[21] = system: Mus musculus; assay: Antiinflammatory activity against carrageenan-induced paw edema in Swiss albino mouse assessed as swelling thickness at 25 mg/kg, po after 90 mins; format: functional; method in brief: as §1
[22] = system: Mus musculus; assay: Antiinflammatory activity against carrageenan-induced paw edema in Swiss albino mouse assessed as swelling thickness at 25 mg/kg, po after 180 mins; format: functional; method in brief: as §1
[23] = system: Mus musculus; assay: Antiinflammatory activity against carrageenan-induced paw edema in Swiss albino mouse assessed as swelling thickness at 25 mg/kg, po after 270 mins; format: functional; method in brief: as §1
[24] = system: Mus musculus; assay: Antiinflammatory activity against carrageenan-induced paw edema in Swiss albino mouse assessed as swelling thickness at 25 mg/kg, po after 360 mins; format: functional; method in brief: as §1
[25] = system: Mus musculus; assay: Antiinflammatory activity against carrageenan-induced paw edema in Swiss albino mouse assessed as swelling thickness at 50 mg/kg, po after 180 mins; format: functional; method in brief: as §1
[26] = system: Mus musculus; assay: Antiinflammatory activity against carrageenan-induced paw edema in Swiss albino mouse assessed as swelling thickness at 50 mg/kg, po after 270 mins; format: functional; method in brief: as §1
[27] = system: Mus musculus; assay: Antiinflammatory activity against carrageenan-induced paw edema in Swiss albino mouse assessed as swelling thickness at 50 mg/kg, po after 360 mins; format: functional; method in brief: as §1
[28] = system: Mus musculus; assay: Antiinflammatory activity against carrageenan-induced paw edema in Swiss albino mouse assessed as swelling thickness at 200 mg/kg, po after 90 mins; format: functional; method in brief: as §1
[29] = system: Mus musculus; assay: Antiinflammatory activity against carrageenan-induced paw edema in Swiss albino mouse assessed as swelling thickness at 200 mg/kg, po after 180 mins; format: functional; method in brief: as §1
[30] = system: Mus musculus; assay: Antiinflammatory activity against carrageenan-induced paw edema in Swiss albino mouse assessed as swelling thickness at 200 mg/kg, po after 270 mins; format: functional; method in brief: as §1
[31] = system: Mus musculus; assay: Antiinflammatory activity against carrageenan-induced paw edema in Swiss albino mouse assessed as swelling thickness at 200 mg/kg, po after 360 mins; format: functional; method in brief: as §1
[32] = system: Mus musculus; assay: Inhibition of carrageenan-induced paw edema in Swiss albino mouse at 25 mg/kg, po after 90 mins relative to control; format: functional; conditions: 1.5 h; method in brief: as §1
[33] = system: Mus musculus; assay: Inhibition of carrageenan-induced paw edema in Swiss albino mouse at 25 mg/kg, po after 180 mins relative to control; format: functional; conditions: 3 h; method in brief: as §1
[34] = system: Mus musculus; assay: Inhibition of carrageenan-induced paw edema in Swiss albino mouse at 25 mg/kg, po after 270 mins relative to control; format: functional; conditions: 4.5 h; method in brief: as §1
[35] = system: Mus musculus; assay: Inhibition of carrageenan-induced paw edema in Swiss albino mouse at 25 mg/kg, po after 360 mins relative to control; format: functional; conditions: 6 h; method in brief: as §1
[36] = system: Mus musculus; assay: Inhibition of carrageenan-induced paw edema in Swiss albino mouse at 50 mg/kg, po after 90 mins relative to control; format: functional; conditions: 1.5 h
Method in brief: (§5)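 Mice, n = 6 per group. Test agent given orally as a suspension in 0.5% sodium CMC in distilled water; controls received vehicle only. Afterwards, 0.5 mg/25 ll carrageenan in saline (154 mM NaCl) injected subplantar into the right hind paw, saline into the left. Right-minus-left footpad thickness measured by dial gauge caliper every 90 min for 6 h. Inhibition is relative to vehicle-control group means.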

[37] = system: Mus musculus; assay: Inhibition of carrageenan-induced paw edema in Swiss albino mouse at 50 mg/kg, po after 180 mins relative to control; format: functional; conditions: 3 h; method in brief: as §1
[38] = system: Mus musculus; assay: Inhibition of carrageenan-induced paw edema in Swiss albino mouse at 50 mg/kg, po after 270 mins relative to control; format: functional; conditions: 4.5 h; method in brief: as §5
[39] = system: Mus musculus; assay: Inhibition of carrageenan-induced paw edema in Swiss albino mouse at 50 mg/kg, po after 360 mins relative to control; format: functional; conditions: 6 h; method in brief: as §5
[40] = system: Mus musculus; assay: Inhibition of carrageenan-induced paw edema in Swiss albino mouse at 200 mg/kg, po after 90 mins relative to control; format: functional; conditions: 1.5 h; method in brief: as §1
[41] = system: Mus musculus; assay: Inhibition of carrageenan-induced paw edema in Swiss albino mouse at 200 mg/kg, po after 180 mins relative to control; format: functional; conditions: 3 h; method in brief: as §1
[42] = system: Mus musculus; assay: Inhibition of carrageenan-induced paw edema in Swiss albino mouse at 200 mg/kg, po after 270 mins relative to control; format: functional; conditions: 4.5 h; method in brief: as §1
[43] = system: Mus musculus; assay: Inhibition of carrageenan-induced paw edema in Swiss albino mouse at 200 mg/kg, po after 360 mins relative to control; format: functional; conditions: 6 h; method in brief: as §1
[44] = system: Mus musculus; assay: Acute toxicity in Swiss albino mouse assessed as lethal effect at 25 mg/kg/day, po after 72 hrs; format: organism-based; set-up: route oral; conditions: in vivo
Method in brief: (§6)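 Oral single dose suspended in 0.5% carboxymethylcellulose, given after a 24 h fast; food and water returned 1 h after dosing. Vehicle-only controls. Mice observed at 1 h, then once daily for 72 h, for toxic signs and mortality.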

[45] = system: Mus musculus; assay: Acute toxicity in Swiss albino mouse assessed as lethal effect at 50 mg/kg/day, po after 72 hrs; format: organism-based; set-up: route oral; conditions: in vivo; method in brief: as §6
[46] = system: Mus musculus; assay: Acute toxicity in Swiss albino mouse assessed as lethal effect at 100 mg/kg/day, po after 72 hrs; format: organism-based; set-up: route oral; conditions: in vivo; method in brief: as §6
[47] = system: Mus musculus; assay: Acute toxicity in Swiss albino mouse assessed as lethal effect at 200 mg/kg/day, po after 72 hrs; format: organism-based; set-up: route oral; conditions: in vivo; method in brief: as §6
[48] = system: Mus musculus; assay: Antiinflammatory activity against carrageenan-induced paw edema in Swiss albino mouse assessed as swelling thickness at 50 mg/kg, po after 90 mins; format: functional; method in brief: as §1

For `CCS(=O)(=O)c1nc(-c2ccc(Cl)cc2)n[nH]1`, the Activity [1] was 27.2 10^-2mm, the Activity [2] was 31 10^-2mm and the Activity [3] was 34.5 10^-2mm. For the same compound, the Activity [4] was 35.3 10^-2mm, the inhibition in vivo at 100 mg/kg [5] was 39.3% and the inhibition in vivo at 100 mg/kg [6] was 39.8%. The inhibition in vivo at 100 mg/kg [7] was 41.3%, the inhibition in vivo at 100 mg/kg [8] was 48.7% and the inhibition in vivo at 50 mg/kg [9] was 40.2%. For the same compound, the Activity [10] was 37.8, the Activity [11] was 20.8 and the Activity [12] was 20.4. It also gave an Activity [13] of 44.1, an inhibition in vivo at 25 mg/kg [14] of 26.5% and an inhibition in vivo at 50 mg/kg [15] of 59.5%. For the same compound, the inhibition in vivo at 100 mg/kg [16] was 56.9%, the inhibition in vivo at 200 mg/kg [17] was 18.5% and the Activity [18] was “Active”. The Activity [19] was “Active”, the Activity [20] was “Active” and the Activity [21] was 45.8 10^-2mm. For the same compound, the Activity [22] was 49.6 10^-2mm, the Activity [23] was 57.9 10^-2mm and the Activity [24] was 61.2 10^-2mm. For the same compound, the Activity [25] was 36.1 10^-2mm, the Activity [26] was 37.2 10^-2mm and the Activity [27] was 39.4 10^-2mm. The Activity [28] was 45.5 10^-2mm, the Activity [29] was 48.9 10^-2mm and the Activity [30] was 55.4 10^-2mm. For the same compound, the Activity [31] was 58.4 10^-2mm, the inhibition in vivo at 25 mg/kg [32] was 13.9% and the inhibition in vivo at 25 mg/kg [33] was 16.5%. For the same compound, the inhibition in vivo at 25 mg/kg [34] was 10.6%, the inhibition in vivo at 25 mg/kg [35] was 15% and the inhibition in vivo at 50 mg/kg [36] was 33.5%. It also gave an inhibition in vivo at 50 mg/kg [37] of 39.2%, an inhibition in vivo at 50 mg/kg [38] of 42.6% and an inhibition in vivo at 50 mg/kg [39] of 45.3%. The inhibition in vivo at 200 mg/kg [40] was 14.5%, the inhibition in vivo at 200 mg/kg [41] was 17.7% and the inhibition in vivo at 200 mg/kg [42] was 14.5%. For the same compound, the inhibition in vivo at 200 mg/kg [43] was 18.9%, the Activity [44] was “Non-toxic” and the Activity [45] was “Non-toxic”. The Activity [46] was “Non-toxic”, the Activity [47] was “Non-toxic” and the Activity [48] was 35.4 10^-2mm.
